Assays:
[1] = system: Japanese patients with T2DM; assay: Adverse events, 7-day once-daily dosing; format: in vivo, human; details: for ALT increased / Blood urine present / Constipation / Dermatitis contact / Diarrhea / Headache / Pruritus / γ-GTP increased: N = 8
Summary of the method: (§1)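 Randomized, single-blind, placebo-controlled, parallel-group study in Japanese T2DM outpatients (HbA1c 6.9–10.5%, FPG ≥126 mg/dL, stable diet 4 weeks, age 20–74 y). Test compound 0.5, 1, 2.5 or 5 mg or placebo was given orally once daily for 7 days before breakfast. Safety set was all dosed patients. AEs were coded in MedDRA 12.1 and graded mild/moderate/severe, with drug relation judged by the investigator. Labs, vital signs, body weight and ECG were also recorded.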

[2] = system: Japanese patients with T2DM; assay: Clinical laboratory tests and vital signs, 7-day once-daily dosing; format: in vivo, human
Summary of the method: as §1

SMILES: CCOc1ccc(Cc2cc([C@@H]3S[C@H](CO)[C@@H](O)[C@H](O)[C@H]3O)c(OC)cc2C)cc1 [Luseogliflozin, (1S)-1,5-anhydro-1-[5-(4-ethoxybenzyl)-2-methoxy-4-methylphenyl]-1-thio-D-glucitol]
- ALT increased ([1]; 0.5 mg OD for 7 days): 0 number of subjects
- Blood urine present ([1]; 0.5 mg OD for 7 days): 0 number of subjects
- Constipation ([1]; 0.5 mg OD for 7 days): 1 number of subjects
- Dermatitis contact ([1]; 0.5 mg OD for 7 days): 0 number of subjects
- Diarrhea ([1]; 0.5 mg OD for 7 days): 1 number of subjects
- Headache ([1]; 0.5 mg OD for 7 days): 1 number of subjects
- Pruritus ([1]; 0.5 mg OD for 7 days): 1 number of subjects
- γ-GTP increased ([1]; 0.5 mg OD for 7 days): 0 number of subjects
- ALT increased ([1]; 1 mg OD for 7 days): 0 number of subjects
- Blood urine present ([1]; 1 mg OD for 7 days): 0 number of subjects
- Constipation ([1]; 1 mg OD for 7 days): 0 number of subjects
- Dermatitis contact ([1]; 1 mg OD for 7 days): 1 number of subjects
- Diarrhea ([1]; 1 mg OD for 7 days): 0 number of subjects
- Headache ([1]; 1 mg OD for 7 days): 0 number of subjects
- Pruritus ([1]; 1 mg OD for 7 days): 0 number of subjects
- γ-GTP increased ([1]; 1 mg OD for 7 days): 0 number of subjects
- ALT increased ([1]; 2.5 mg OD for 7 days): 1 number of subjects
- Blood urine present ([1]; 2.5 mg OD for 7 days): 0 number of subjects
- Constipation ([1]; 2.5 mg OD for 7 days): 0 number of subjects
- Dermatitis contact ([1]; 2.5 mg OD for 7 days): 0 number of subjects
- Diarrhea ([1]; 2.5 mg OD for 7 days): 0 number of subjects
- Headache ([1]; 2.5 mg OD for 7 days): 0 number of subjects
- Pruritus ([1]; 2.5 mg OD for 7 days): 0 number of subjects
- γ-GTP increased ([1]; 2.5 mg OD for 7 days): 1 number of subjects
- ALT increased ([1]; 5 mg OD for 7 days): 0 number of subjects
- Blood urine present ([1]; 5 mg OD for 7 days): 1 number of subjects
- Constipation ([1]; 5 mg OD for 7 days): 0 number of subjects
- Dermatitis contact ([1]; 5 mg OD for 7 days): 0 number of subjects
- Diarrhea ([1]; 5 mg OD for 7 days): 0 number of subjects
- Headache ([1]; 5 mg OD for 7 days): 1 number of subjects
- Pruritus ([1]; 5 mg OD for 7 days): 0 number of subjects
- γ-GTP increased ([1]; 5 mg OD for 7 days): 0 number of subjects
- episodes of hypoglycemia ([1]; 0.5-5 mg OD for 7 days): no episodes
- serious AEs or AEs leading to discontinuation ([1]; 0.5-5 mg OD for 7 days): no serious AEs
- severity of adverse events ([1]; 0.5-5 mg OD for 7 days): mild
- urinary tract/genital infection ([1]; 0.5-5 mg OD for 7 days): no episodes
- Cystatin C, change from baseline ([2]; 0.5 mg OD, Day 1): -0.040 ± 0.018 mg/L
- DBP, change from baseline ([2]; 0.5 mg OD, Day 1): 3.0 ± 5.2 mmHg
- Hematocrit, change from baseline ([2]; 0.5 mg OD, Day 1): −1.14 ± 0.73%
- SBP, change from baseline ([2]; 0.5 mg OD, Day 1): −1.7 ± 6.0 mmHg
- Serum calcium, change from baseline ([2]; 0.5 mg OD, Day 1): -0.19 ± 0.12 mg/dL
- Serum phosphorus, change from baseline ([2]; 0.5 mg OD, Day 1): 0.30 ± 0.40 mg/dL
- Urinary NAG, change from baseline ([2]; 0.5 mg OD, Day 1): −0.31 ± 0.67 U/L
- Urinary calcium, change from baseline ([2]; 0.5 mg OD, Day 1): 0.01 ± 0.04 g/day
- Urinary phosphorus, change from baseline ([2]; 0.5 mg OD, Day 1): -0.13 ± 0.10 g/day
- Urinary type IV collagen, change from baseline ([2]; 0.5 mg OD, Day 1): −0.40 ± 1.08 μg/g creatinine
- Urinary uric acid, change from baseline ([2]; 0.5 mg OD, Day 1): 0.04 ± 0.05 g/day
- Urinary β2-microglobulin, change from baseline ([2]; 0.5 mg OD, Day 1): -12.4 ± 25.2 µg/L
- Cystatin C, change from baseline ([2]; 0.5 mg OD, Day 7): -0.067 ± 0.029 mg/L
- DBP, change from baseline ([2]; 0.5 mg OD, Day 7): 3.1 ± 3.8 mmHg
- Hematocrit, change from baseline ([2]; 0.5 mg OD, Day 7): −2.20 ± 0.95%
- SBP, change from baseline ([2]; 0.5 mg OD, Day 7): −5.9 ± 3.8 mmHg
- Serum calcium, change from baseline ([2]; 0.5 mg OD, Day 7): -0.24 ± 0.05 mg/dL
- Serum phosphorus, change from baseline ([2]; 0.5 mg OD, Day 7): 0.16 ± 0.40 mg/dL
- Urinary NAG, change from baseline ([2]; 0.5 mg OD, Day 7): −0.06 ± 0.80 U/L
- Urinary calcium, change from baseline ([2]; 0.5 mg OD, Day 7): 0.01 ± 0.04 g/day
- Urinary phosphorus, change from baseline ([2]; 0.5 mg OD, Day 7): -0.04 ± 0.13 g/day
- Urinary type IV collagen, change from baseline ([2]; 0.5 mg OD, Day 7): −0.21 ± 1.25 μg/g creatinine
- Urinary uric acid, change from baseline ([2]; 0.5 mg OD, Day 7): -0.01 ± 0.07 g/day
- Urinary β2-microglobulin, change from baseline ([2]; 0.5 mg OD, Day 7): -7.4 ± 27.1 µg/L
- Cystatin C, change from baseline ([2]; 1 mg OD, Day 1): 0.005 ± 0.077 mg/L
- DBP, change from baseline ([2]; 1 mg OD, Day 1): 0.4 ± 4.9 mmHg
- Hematocrit, change from baseline ([2]; 1 mg OD, Day 1): −1.26 ± 0.86%
- SBP, change from baseline ([2]; 1 mg OD, Day 1): 3.5 ± 9.6 mmHg
- Serum calcium, change from baseline ([2]; 1 mg OD, Day 1): -0.19 ± 0.16 mg/dL
- Serum phosphorus, change from baseline ([2]; 1 mg OD, Day 1): 0.57 ± 0.32 mg/dL
- Urinary NAG, change from baseline ([2]; 1 mg OD, Day 1): −0.33 ± 0.99 U/L
- Urinary calcium, change from baseline ([2]; 1 mg OD, Day 1): 0.00 ± 0.00 g/day
- Urinary phosphorus, change from baseline ([2]; 1 mg OD, Day 1): -0.13 ± 0.10 g/day
- Urinary type IV collagen, change from baseline ([2]; 1 mg OD, Day 1): −0.44 ± 0.61 μg/g creatinine
- Urinary uric acid, change from baseline ([2]; 1 mg OD, Day 1): 0.08 ± 0.07 g/day
- Urinary β2-microglobulin, change from baseline ([2]; 1 mg OD, Day 1): -8.5 ± 31.3 µg/L
- Cystatin C, change from baseline ([2]; 1 mg OD, Day 7): -0.061 ± 0.043 mg/L
- DBP, change from baseline ([2]; 1 mg OD, Day 7): −0.8 ± 6.6 mmHg
- Hematocrit, change from baseline ([2]; 1 mg OD, Day 7): −2.68 ± 0.89%
- SBP, change from baseline ([2]; 1 mg OD, Day 7): −2.4 ± 12.8 mmHg
- Serum calcium, change from baseline ([2]; 1 mg OD, Day 7): -0.41 ± 0.14 mg/dL
- Serum phosphorus, change from baseline ([2]; 1 mg OD, Day 7): 0.20 ± 0.21 mg/dL
- Urinary NAG, change from baseline ([2]; 1 mg OD, Day 7): 0.73 ± 0.80 U/L
- Urinary calcium, change from baseline ([2]; 1 mg OD, Day 7): 0.00 ± 0.00 g/day
- Urinary phosphorus, change from baseline ([2]; 1 mg OD, Day 7): 0.00 ± 0.13 g/day
- Urinary type IV collagen, change from baseline ([2]; 1 mg OD, Day 7): 0.66 ± 1.22 μg/g creatinine
- Urinary uric acid, change from baseline ([2]; 1 mg OD, Day 7): -0.03 ± 0.20 g/day
- Urinary β2-microglobulin, change from baseline ([2]; 1 mg OD, Day 7): 17.3 ± 54.9 µg/L
- Cystatin C, change from baseline ([2]; 2.5 mg OD, Day 1): 0.016 ± 0.060 mg/L
- DBP, change from baseline ([2]; 2.5 mg OD, Day 1): −4.3 ± 5.6 mmHg
- Hematocrit, change from baseline ([2]; 2.5 mg OD, Day 1): −0.58 ± 1.48%
- SBP, change from baseline ([2]; 2.5 mg OD, Day 1): −5.6 ± 9.5 mmHg
- Serum calcium, change from baseline ([2]; 2.5 mg OD, Day 1): -0.15 ± 0.23 mg/dL
- Serum phosphorus, change from baseline ([2]; 2.5 mg OD, Day 1): 0.68 ± 0.23 mg/dL
- Urinary NAG, change from baseline ([2]; 2.5 mg OD, Day 1): −0.68 ± 1.33 U/L
- Urinary calcium, change from baseline ([2]; 2.5 mg OD, Day 1): -0.01 ± 0.04 g/day
- Urinary phosphorus, change from baseline ([2]; 2.5 mg OD, Day 1): -0.24 ± 0.07 g/day
- Urinary type IV collagen, change from baseline ([2]; 2.5 mg OD, Day 1): −0.05 ± 1.13 μg/g creatinine
- Urinary uric acid, change from baseline ([2]; 2.5 mg OD, Day 1): -0.01 ± 0.04 g/day
- Urinary β2-microglobulin, change from baseline ([2]; 2.5 mg OD, Day 1): -11.0 ± 44.9 µg/L
- Cystatin C, change from baseline ([2]; 2.5 mg OD, Day 7): -0.064 ± 0.054 mg/L
- DBP, change from baseline ([2]; 2.5 mg OD, Day 7): −6.1 ± 5.6 mmHg
- Hematocrit, change from baseline ([2]; 2.5 mg OD, Day 7): −2.89 ± 1.81%
- SBP, change from baseline ([2]; 2.5 mg OD, Day 7): −8.8 ± 10.9 mmHg
- Serum calcium, change from baseline ([2]; 2.5 mg OD, Day 7): -0.40 ± 0.27 mg/dL
- Serum phosphorus, change from baseline ([2]; 2.5 mg OD, Day 7): 0.38 ± 0.29 mg/dL
- Urinary NAG, change from baseline ([2]; 2.5 mg OD, Day 7): −0.08 ± 1.26 U/L
- Urinary calcium, change from baseline ([2]; 2.5 mg OD, Day 7): 0.00 ± 0.05 g/day
- Urinary phosphorus, change from baseline ([2]; 2.5 mg OD, Day 7): -0.03 ± 0.17 g/day
- Urinary type IV collagen, change from baseline ([2]; 2.5 mg OD, Day 7): 0.21 ± 1.85 μg/g creatinine
- Urinary uric acid, change from baseline ([2]; 2.5 mg OD, Day 7): -0.06 ± 0.07 g/day
- Urinary β2-microglobulin, change from baseline ([2]; 2.5 mg OD, Day 7): 5.5 ± 44.0 µg/L
- Cystatin C, change from baseline ([2]; 5 mg OD, Day 1): 0.028 ± 0.042 mg/L
- DBP, change from baseline ([2]; 5 mg OD, Day 1): 0.6 ± 6.0 mmHg
- Hematocrit, change from baseline ([2]; 5 mg OD, Day 1): −0.54 ± 0.85%
- SBP, change from baseline ([2]; 5 mg OD, Day 1): −1.3 ± 12.5 mmHg
- Serum calcium, change from baseline ([2]; 5 mg OD, Day 1): -0.10 ± 0.20 mg/dL
- Serum phosphorus, change from baseline ([2]; 5 mg OD, Day 1): 1.08 ± 0.37 mg/dL
- Urinary NAG, change from baseline ([2]; 5 mg OD, Day 1): −0.81 ± 1.01 U/L
- Urinary calcium, change from baseline ([2]; 5 mg OD, Day 1): -0.01 ± 0.04 g/day
- Urinary phosphorus, change from baseline ([2]; 5 mg OD, Day 1): -0.24 ± 0.11 g/day
- Urinary type IV collagen, change from baseline ([2]; 5 mg OD, Day 1): 0.11 ± 0.97 μg/g creatinine
- Urinary uric acid, change from baseline ([2]; 5 mg OD, Day 1): 0.08 ± 0.12 g/day
- Urinary β2-microglobulin, change from baseline ([2]; 5 mg OD, Day 1): -1.3 ± 13.5 µg/L
- Cystatin C, change from baseline ([2]; 5 mg OD, Day 7): -0.027 ± 0.065 mg/L
- DBP, change from baseline ([2]; 5 mg OD, Day 7): −3.1 ± 6.0 mmHg
- Hematocrit, change from baseline ([2]; 5 mg OD, Day 7): −1.66 ± 1.99%
- SBP, change from baseline ([2]; 5 mg OD, Day 7): −11.3 ± 11.8 mmHg
- Serum calcium, change from baseline ([2]; 5 mg OD, Day 7): -0.16 ± 0.45 mg/dL
- Serum phosphorus, change from baseline ([2]; 5 mg OD, Day 7): 0.42 ± 0.39 mg/dL
- Urinary NAG, change from baseline ([2]; 5 mg OD, Day 7): −0.11 ± 1.18 U/L
- Urinary calcium, change from baseline ([2]; 5 mg OD, Day 7): -0.03 ± 0.05 g/day
- Urinary phosphorus, change from baseline ([2]; 5 mg OD, Day 7): -0.01 ± 0.14 g/day
- Urinary type IV collagen, change from baseline ([2]; 5 mg OD, Day 7): 0.31 ± 1.26 μg/g creatinine
- Urinary uric acid, change from baseline ([2]; 5 mg OD, Day 7): 0.01 ± 0.10 g/day
- Urinary β2-microglobulin, change from baseline ([2]; 5 mg OD, Day 7): 1.4 ± 20.3 µg/L

Reference: article PMC4415995 (Advances in Therapy, 2015)
